Results as given in ChEMBL document CHEMBL5724801, “EUbOPEN Chemogenomics Library - Multiplex” (2024).
Several values for one entry are separate records, joined by “and”; a condition that tells them apart may be missing. Equal values may be shown once.

System: Fibroblast
Test: Multiplex assay against human fibroblast
Type: toxicity, cell-based
Method in brief: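 Values for tubulin, mitochondrial-mass and membrane-permeability phenotypes are per cents of cells with healthy nuclei. These cells were identified by CellPathfinder machine-learning gating of live cells that had been stained at seeding with Hoechst33342, BioTracker Green Microtubule Cytoskeleton Dye, MitoTracker Red and Annexin V Alexa Fluor 680 and imaged on a CQ1 microscope at 37°C and 5% CO2 after compound addition. The gating first set Hoechst high-intensity objects apart from normal cells, then split normal cells into healthy, pyknosed or fragmented nuclei, and pyknosed cells into mitotic or apoptotic.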

[1] = 12 h, 1 µM, compound concentration 1 uM
[2] = 12 h, 10 µM, compound concentration 10 uM
[3] = 24 h, 1 µM, compound concentration 1 uM
[4] = 24 h, 10 µM, compound concentration 10 uM
[5] = 48 h, 1 µM, compound concentration 1 uM
[6] = 48 h, 10 µM, compound concentration 10 uM

In the case of `COC(c1ccccc1)(c1ccccc1)[C@H](Oc1nc(C)cc(C)n1)C(=O)O` [AMBRISENTAN], the “Population Apoptotic (%)” value [1] is reported as 68% and 30%, the “Population Fragmented Nuclei (%)” value [1] is reported as 13% and 18% and the “Population Healthy Nuclei (%)” value [1] is reported as 66% and 56%. The “Population Hoechst High Intensity Objects (%)” value [1] was 1% and 4%, the “Population Membrane Permeable-Phenotype (%)” value [1] was 0% and 1% and the “Population Mitochondria Different-Phenotype (%)” value [1] was 4% and 6%. For the same compound, the “Population Mitotic Cells (%)” value [1] was 31% and 69%, the “Population Normal (%)” value [1] was 98% and 95% and the “Population Pyknosed Nuclei (%)” value [1] was 19% and 25%. For the same compound, the “Population Tubulin-Different-Phenotype (%)” value [1] was 29% and 37%, the “Total Cell Count” value [1] was 97 and 163 and the “Population Apoptotic (%)” value [2] was 56% and 33%. For the same compound, the “Population Healthy Nuclei (%)” value [2] was 70% and 25%, the “Population Hoechst High Intensity Objects (%)” value [2] was 5% and 4% and the “Population Membrane Permeable-Phenotype (%)” value [2] was 0% and 5%. The “Population Mitochondria Different-Phenotype (%)” value [2] was 11% and 0%, the “Population Mitotic Cells (%)” value [2] was 43% and 66% and the “Population Normal (%)” value [2] was 94% and 95%. The “Population Pyknosed Nuclei (%)” value [2] was 21% and 34%, the “Population Tubulin-Different-Phenotype (%)” value [2] was 25% and 35% and the “Total Cell Count” value [2] was 145 and 82. The “Population Apoptotic (%)” value [3] was 62% and 34%, the “Population Fragmented Nuclei (%)” value [3] was 15% and 14% and the “Population Healthy Nuclei (%)” value [3] was 67% and 62%. The “Population Hoechst High Intensity Objects (%)” value [3] was 2% and 5%, the “Population Membrane Permeable-Phenotype (%)” value [3] was 0% and 3% and the “Population Mitochondria Different-Phenotype (%)” value [3] was 4% and 3%. The “Population Mitotic Cells (%)” value [3] was 37% and 65%, the “Population Normal (%)” value [3] was 97% and 94% and the “Population Pyknosed Nuclei (%)” value [3] was 17% and 23%. The “Population Tubulin-Different-Phenotype (%)” value [3] was 38%, the “Total Cell Count” value [3] was 95 and 158 and the “Population Apoptotic (%)” value [4] was 69% and 27%. The “Population Healthy Nuclei (%)” value [4] was 68% and 27%, the “Population Hoechst High Intensity Objects (%)” value [4] was 7% and 5% and the “Population Membrane Permeable-Phenotype (%)” value [4] was 0% and 5%. The “Population Mitochondria Different-Phenotype (%)” value [4] was 11% and 10%, the “Population Mitotic Cells (%)” value [4] was 30% and 72% and the “Population Normal (%)” value [4] was 92% and 94%. The “Population Pyknosed Nuclei (%)” value [4] was 18% and 26%, the “Population Tubulin-Different-Phenotype (%)” value [4] was 29% and 36% and the “Total Cell Count” value [4] was 149 and 73. For the same compound, the “Population Apoptotic (%)” value [5] was 60% and 61%, the “Population Fragmented Nuclei (%)” value [5] was 19% and 24% and the “Population Healthy Nuclei (%)” value [5] was 64% and 54%. The “Population Hoechst High Intensity Objects (%)” value [5] was 4% and 0%, the “Population Membrane Permeable-Phenotype (%)” value [5] was 1% and 4% and the “Population Mitochondria Different-Phenotype (%)” value [5] was 5% and 10%. The “Population Mitotic Cells (%)” value [5] was 40% and 38%, the “Population Normal (%)” value [5] was 95% and 99% and the “Population Pyknosed Nuclei (%)” value [5] was 16% and 20%. For the same compound, the “Population Tubulin-Different-Phenotype (%)” value [5] was 28% and 42%, the “Total Cell Count” value [5] was 93 and 154 and the “Population Apoptotic (%)” value [6] was 61% and 71%. For the same compound, the “Population Healthy Nuclei (%)” value [6] was 71% and 31%, the “Population Hoechst High Intensity Objects (%)” value [6] was 7% and 3% and the “Population Membrane Permeable-Phenotype (%)” value [6] was 1% and 0%. The “Population Mitochondria Different-Phenotype (%)” value [6] was 10% and 0%, the “Population Mitotic Cells (%)” value [6] was 38% and 28% and the “Population Normal (%)” value [6] was 92% and 96%. For the same compound, the “Population Pyknosed Nuclei (%)” value [6] was 13% and 18%, the “Population Tubulin-Different-Phenotype (%)” value [6] was 34% and 62% and the “Total Cell Count” value [6] was 145 and 79.

In the case of `CC(C)[C@H](C(=O)Nc1ccc(C(=O)NO)cc1)c1ccccc1` [AR-42], the “Population Apoptotic (%)” value [1] is reported as 28.12% and 16.67%, the “Population Fragmented Nuclei (%)” value [1] is reported as 8.81% and 7.87% and the “Population Healthy Nuclei (%)” value [1] is reported as 74.61% and 85.39%. The “Population Hoechst High Intensity Objects (%)” value [1] was 0%, the “Population Membrane Permeable-Phenotype (%)” value [1] was 3.47% and 2.63% and the “Population Mitochondria Different-Phenotype (%)” value [1] was 4.17% and 7.89%. The “Population Mitotic Cells (%)” value [1] was 71.88% and 83.33%, the “Population Normal (%)” value [1] was 100% and the “Population Pyknosed Nuclei (%)” value [1] was 16.58% and 6.74%. For the same compound, the “Population Tubulin-Different-Phenotype (%)” value [1] was 4.17% and 7.24%, the “Total Cell Count” value [1] was 193 and 178 and the “Population Apoptotic (%)” value [2] was 32% and 26.67%. For the same compound, the “Population Fragmented Nuclei (%)” value [2] was 10.88% and 4.5%, the “Population Healthy Nuclei (%)” value [2] was 76.17% and 88.74% and the “Population Hoechst High Intensity Objects (%)” value [2] was 0%. The “Population Membrane Permeable-Phenotype (%)” value [2] was 6.8% and 2.54%, the “Population Mitochondria Different-Phenotype (%)” value [2] was 5.44% and 5.58% and the “Population Mitotic Cells (%)” value [2] was 68% and 73.33%. The “Population Normal (%)” value [2] was 100%, the “Population Pyknosed Nuclei (%)” value [2] was 12.95% and 6.76% and the “Population Tubulin-Different-Phenotype (%)” value [2] was 7.48% and 5.58%. For the same compound, the “Total Cell Count” value [2] was 193 and 222, the “Population Apoptotic (%)” value [3] was 40% and 44.44% and the “Population Fragmented Nuclei (%)” value [3] was 11.98% and 8.95%. The “Population Healthy Nuclei (%)” value [3] was 80.21% and 86.32%, the “Population Hoechst High Intensity Objects (%)” value [3] was 0% and the “Population Membrane Permeable-Phenotype (%)” value [3] was 2.6% and 3.05%. The “Population Mitochondria Different-Phenotype (%)” value [3] was 2.6% and 3.66%, the “Population Mitotic Cells (%)” value [3] was 60% and 55.56% and the “Population Normal (%)” value [3] was 100%. The “Population Pyknosed Nuclei (%)” value [3] was 7.81% and 4.74%, the “Population Tubulin-Different-Phenotype (%)” value [3] was 1.95% and 1.83% and the “Total Cell Count” value [3] was 192 and 190. For the same compound, the “Population Apoptotic (%)” value [4] was 50% and 57.14%, the “Population Fragmented Nuclei (%)” value [4] was 11.56% and 10.3% and the “Population Healthy Nuclei (%)” value [4] was 79.19% and 83.69%. The “Population Hoechst High Intensity Objects (%)” value [4] was 0%, the “Population Membrane Permeable-Phenotype (%)” value [4] was 3.65% and 0% and the “Population Mitochondria Different-Phenotype (%)” value [4] was 4.38% and 6.67%. For the same compound, the “Population Mitotic Cells (%)” value [4] was 50% and 42.86%, the “Population Normal (%)” value [4] was 100% and the “Population Pyknosed Nuclei (%)” value [4] was 9.25% and 6.01%. For the same compound, the “Population Tubulin-Different-Phenotype (%)” value [4] was 3.65% and 2.56%, the “Total Cell Count” value [4] was 173 and 233 and the “Population Apoptotic (%)” value [5] was 37.5% and 50%. The “Population Fragmented Nuclei (%)” value [5] was 15.15% and 11.46%, the “Population Healthy Nuclei (%)” value [5] was 76.77% and 82.29% and the “Population Hoechst High Intensity Objects (%)” value [5] was 0%. For the same compound, the “Population Membrane Permeable-Phenotype (%)” value [5] was 1.32% and 1.27%, the “Population Mitochondria Different-Phenotype (%)” value [5] was 19.74% and 7.59% and the “Population Mitotic Cells (%)” value [5] was 62.5% and 50%. For the same compound, the “Population Normal (%)” value [5] was 100%, the “Population Pyknosed Nuclei (%)” value [5] was 8.08% and 6.25% and the “Population Tubulin-Different-Phenotype (%)” value [5] was 2.63% and 3.8%. For the same compound, the “Total Cell Count” value [5] was 198 and 192, the “Population Apoptotic (%)” value [6] was 31.48% and 89.58% and the “Population Fragmented Nuclei (%)” value [6] was 17.84% and 9.95%. The “Population Healthy Nuclei (%)” value [6] was 52.97% and 64.92%, the “Population Hoechst High Intensity Objects (%)” value [6] was 0% and the “Population Membrane Permeable-Phenotype (%)” value [6] was 1.02% and 3.23%. The “Population Mitochondria Different-Phenotype (%)” value [6] was 21.43% and 8.06%, the “Population Normal (%)” value [6] was 100% and the “Population Pyknosed Nuclei (%)” value [6] was 29.19% and 25.13%. For the same compound, the “Total Cell Count” value [6] was 185 and 191.
